Drawing on ChEMBL document CHEMBL1153987 (J Med Chem, 2009), this text covers IC50 and Activity for eleven compounds.

Test [1] is described as follows: Inhibition of CK2 assessed as level of ATP utilized by luciferase-based bioluminescence assay.
Test [2] concerns the target Heat shock protein beta-1 (Homo sapiens) (UniProt P04792). Kind of test: Enhancement of HSP27 Ser78 phosphorylation in human HeLa cells at 50 ug/mL treated for 1 hr. It counts as cell-based. The gist of the method: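 HeLa cells in DMEM + 10% calf serum, exponentially growing, exposed 1 h to 50 μg/ml compound; total cell extracts probed by Western blot with rabbit antibody to human HSP27 phospho-Ser78, alkaline phosphatase-conjugated goat anti-rabbit secondary, colorimetric detection.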

The test system of test [3] is Jurkat. Kind of test: Inhibition of heat-induced HSP70 expression in human Jurkat cells at 50 ug/mL treated for 1 hr before heat induction by Western blot. The test is classed as functional, cell-based. A general note: In western blotting, separated proteins are transferred to a membrane and probed.
Test [4] in a line: Inhibition of CAMK2 assessed as level of ATP utilized by luciferase-based bioluminescence assay.
Test [5] concerns Jurkat. Description: Inhibition of heat-induced increase in nuclear HSF1 protein level in human Jurkat cells at 50 ug/mL treated for 1 hr before heat induction by Western blot. The test is classed as functional, cell-based. The gist of the method: (§1)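 Cells were pretreated with compound for 1 h, then heat-shocked at 43 °C for 30 min. Nuclear extracts, the same ones prepared for EMSA, were analysed by Western blot with rabbit anti-HSF1 and goat anti-rabbit HRP, with chemiluminescent detection. Nuclear HSF1 level was read from band intensity. The phosphorylation state was read as reduced gel mobility of the HSF1 band.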

The test system of test [6] is HeLa. Kind of test: Inhibition of heat-induced increase in nuclear HSF1 protein phosphorylation in human HeLa cells assessed as decrease in protein mobility at 50 ug/mL treated for 1 hr before heat induction by EMSA. It counts as functional, cell-based. The method in brief: as §1
Test [7] concerns Jurkat. Description: Inhibition of heat-induced increase in nuclear HSF1 protein phosphorylation in human Jurkat cells assessed as decrease in protein mobility at 50 ug/mL treated for 1 hr before heat induction by EMSA. It counts as functional, cell-based. The method in brief:
as §1

The subject of test [8] is HeLa. Kind of test: Inhibition of heat-induced increase in nuclear HSF1 protein level in human HeLa cells at 50 ug/mL treated for 1 hr before heat induction by Western blot. It counts as functional, cell-based. The gist of the method: as §1

pIC50: −log10 of the molar value. Active and inactive are the calls of the source. The calls are words filed in the database; no cut-off is given here. Bounds are passed on as bounds.

Chain of Heat shock protein beta-1 (Homo sapiens) (P04792 whole entry): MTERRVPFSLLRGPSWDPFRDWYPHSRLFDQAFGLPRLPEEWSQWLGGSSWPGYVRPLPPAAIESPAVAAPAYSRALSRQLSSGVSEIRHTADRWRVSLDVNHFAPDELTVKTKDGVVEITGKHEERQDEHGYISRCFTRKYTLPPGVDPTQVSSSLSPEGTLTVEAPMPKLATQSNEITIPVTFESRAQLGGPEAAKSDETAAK

Usually pIC50 stands for −log10 of the IC50, conventionally taken in molar units. As to `COc1c(-c2ccc(O)c(O)c2)oc2cc(O)cc(O)c2c1=O` [3-O-METHYLQUERCETIN], the values for the pIC50 in test [1] and in test [4] were 6.08 and below 4.00, respectively. Moreover, the outcome (in test [2]; in the test with Jurkat [3]) was inactive.
Take `O=C(O)COc1c(-c2ccc(O)c(O)c2)oc2cc(O)cc(O)c2c1=O`: the pIC50 is 5.61 in test [1] and below 4.00 in test [4]. Besides, the outcome (in test [2]; with Jurkat [3]) was inactive.
As for `COc1cc(O)c2c(=O)c(O)c(-c3ccc(O)c(O)c3)oc2c1` [RHAMNETIN], the values for the pIC50 in test [1] and in test [4] were 5.01 and 5.05, respectively. In addition, the outcome (in test [2]; in the test with Jurkat [3]) was Active.
For the compound `COc1cc(-c2oc3cc(O)cc(O)c3c(=O)c2O)ccc1O` [ISORHAMNETIN], the pIC50 in test [1] is 6.30; in test [4] it was 6.04. In addition, the result in test [2] was inactive. The result in the test on Jurkat [3] was Active.
As to `O=c1c(O)c(-c2ccc(O)c(O)c2)oc2cc(O)cc(O)c12` [QUERCETIN], the result with Jurkat [5] and in the test on HeLa [8] was inactive. For the same compound, the outcome (in the test on HeLa [6]; in test [2]; with Jurkat [3]; with Jurkat [7]) was Active. The results for the pIC50 in test [1] and in test [4] were 5.25 and 5.48, respectively.
With `COC(=O)COc1cc(O)c2c(=O)c(O)c(-c3ccc(O)c(O)c3)oc2c1`, the pIC50 in test [1] was 6.07; in test [4], 5.04. Moreover, the result (in test [2]; with Jurkat [3]) was Active.
Consider `COc1ccc(-c2oc3cc(O)cc(O)c3c(=O)c2O)cc1O` [TAMARIXETIN], for which the figures for the negative logarithm of the IC50 (pIC50) in test [1] and in test [4] were below 4.00 and 4.79, respectively. Moreover, the result in test [2] was inactive.
Regarding `COC(=O)COc1cc(-c2oc3cc(O)cc(O)c3c(=O)c2O)ccc1O`, the pIC50 was 4.28 in test [1] and 5.20 in test [4]. The result in test [2] was inactive. In addition, the result in the test with Jurkat [3] was Active.
As for `COc1cc(O)cc2oc(-c3ccc(O)c(O)c3)c(O)c(=O)c12`, the results for the pIC50 in test [1] and in test [4] were below 4.00 and 5.40, respectively. The result (in test [2]; in the test with Jurkat [3]) was inactive.
As for `COC(=O)COc1cc(O)cc2oc(-c3ccc(O)c(O)c3)c(O)c(=O)c12`, the pIC50 is below 4.00 in test [1] and 4.16 in test [4]. Further, the outcome (in test [2]; with Jurkat [3]) was inactive.
`O=C(O)COc1cc(O)c2c(=O)c(O)c(-c3ccc(O)c(O)c3)oc2c1`: the pIC50 in test [1] is 5.01; in test [4] it was 5.03. For the same compound, the outcome (in test [2]; in the test on Jurkat [3]) was inactive.
